Results as given in ChEMBL document CHEMBL3867454, “Corallocins A-C, Nerve Growth and Brain-Derived Neurotrophic Factor Inducing Metabolites from the Mushroom Hericium coralloides” (J Nat Prod, 2016).
pIC50: −log10 of the molar value. Values after ≈ are worked out from the molar mass of the structure shown. Active and inactive are the calls of the source. The calls are words filed in the database; no cut-off is given here.

Experiments:
[1] = Upregulation of NGF expression in human 1321N1 cells at 68.9 uM measured after 6 hrs by semiquantitative RT-PCR analysis relative to DMSO-control; format: functional, cell-based
Summary of the method: (§1)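 1321N1 astrocytes were grown to confluence on 3.5 cm plates and switched to serum-free DMEM 24 h before compound addition. Primers were specific for GAPDH, NGF (189 bp) and BDNF (101 bp). PCR programs: GAPDH 20 cycles at 60 °C annealing; NGF 30 cycles at 61 °C; BDNF 30 cycles at 58 °C. Products were run on 1% or 2% agarose, with GAPDH as loading control and identity confirmed by sequencing. n = 3 independent experiments.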

[2] = Cytotoxicity against mouse L929 cells measured after 5 days by MTT assay; format: functional, cell-based; conditions: L929, 120 h
Summary of the method: (§2)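 Compounds added from 30 μg/mL methanol stocks by serial dilution in 96-well plates. L929 was cultured in DMEM, MCF-7 and KB-3-1 in RPMI-1640, all with 10% FCS, 5% CO2, 37 °C, 5 days. Methanol was the negative control and epothilone A the positive control. IC50 values were derived from the dilution series.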

[3] = Cytotoxicity against HUVEC measured after 5 days by MTT assay; format: functional, cell-based; conditions: Homo sapiens, 120 h
[4] = Cytotoxicity against human MCF7 cells measured after 5 days by MTT assay; format: functional, cell-based; conditions: MCF7, 120 h; summary of the method: as §2
[5] = Cytotoxicity against human KB-3-1cells measured after 5 days by MTT assay; format: functional, cell-based; conditions: KB 3-1, 120 h; summary of the method: as §2
[6] = Antifungal activity against Mucor plumbeus MUCL 49355 measured after 20 to 24 hrs by serial dilution assay; format: functional
[7] = Increase in BDNF expression in human 1321N1 cells at 68.9 uM measured after 6 hrs by semiquantitative RT-PCR analysis relative to DMSO-control; format: functional; summary of the method: as §1
[8] = system: 1321N1 (Homo sapiens); test: Cytotoxicity against human 1321N1 cells assessed as induction of cell death measured after 24 hrs; conditions: pooled result: one value given for 2 cell lines, strains, targets or settings
[9] = Upregulation of NGF expression in human 1321N1 cells at 57.8 uM measured after 6 hrs by semiquantitative RT-PCR analysis relative to DMSO-control; format: functional, cell-based; summary of the method: as §1
[10] = system: 1321-N1; test: Induction of NGF secretion in human 1321N1 cells at 57.8 uM after 48 hrs; format: functional, cell-based
[11] = system: 1321-N1; test: Induction of NGF secretion in human 1321N1 cells at 19.6 uM after 48 hrs; format: functional, cell-based
[12] = system: PC-12; test: Intrinsic neurotrophic activity in rat PC12 cells in conditioned 1321N1 culture medium assessed as neurite outgrowth at 57.8 uM measured after 48 hrs by light microscopy method; format: functional, cell-based
[13] = system: PC-12; test: Intrinsic neurotrophic activity in rat PC12 cells in conditioned 1321N1 culture medium assessed as neurite outgrowth at 19.6 uM measured after 48 hrs by light microscopy method; format: functional, cell-based
[14] = Upregulation of NGF expression in human 1321N1 cells at 19.6 uM measured after 6 hrs by semiquantitative RT-PCR analysis relative to DMSO-control; format: functional, cell-based; summary of the method: as §1
[15] = Increase in BDNF expression in human 1321N1 cells at 19.6 uM measured after 6 hrs by semiquantitative RT-PCR analysis relative to DMSO-control; format: functional; summary of the method: as §1

With `COc1cc2c(c(O)c1C/C=C(\C)CCC=C(C)C)CN(CCc1ccc(O)cc1)C2=O` the fold change (FC) [1] was 2, the pIC50 [2] was 4.83 and the pIC50 [3] was 5.68. It also gave a pIC50 [4] of 5.04, a pIC50 [5] of 4.94 and an MIC [6] of 57.4 µM (≈ 25 µg/mL). The “fold change (FC)” value [7] was 1.5 and the MNTC at 24 h [8] was 68.9 µM.
In the case of `COc1cc2c(c(O)c1C/C=C(\C)CC/C=C(\C)C(=O)O)COC2=O`, the fold change (FC) [9] was 3, the Activity [10] was “Active” and the Activity [11] was “Active”. For the same compound, the Activity [12] was “Active” and the MNTC at 24 h [8] was 57.8 µM.
In the case of `COc1cc2c(c(O)c1C/C=C(\C)CCC=C(C)C)CN(CCc1c[nH]c3ccccc13)C2=O`, the Activity [10] was “Active”, the Activity [11] was “Active” and the Activity [13] was “Active”. The fold change (FC) [14] was 5, the “fold change (FC)” value [15] was 1.9 and the MNTC at 24 h [8] was 19.6 µM.
